High-throughput results from PubChem.
PHOSPHO1 inh – blocks human PHOSPHO1 phosphatase activity. Q8TCT1. recombinant PHOSPHO1, absorbance phosphatase assay. inhibition, % at 13.3 µM. actives 1.1% (n = 290,000); in the data active means inhibition above about 60%
Target sequence (Q8TCT1 whole entry, looked up): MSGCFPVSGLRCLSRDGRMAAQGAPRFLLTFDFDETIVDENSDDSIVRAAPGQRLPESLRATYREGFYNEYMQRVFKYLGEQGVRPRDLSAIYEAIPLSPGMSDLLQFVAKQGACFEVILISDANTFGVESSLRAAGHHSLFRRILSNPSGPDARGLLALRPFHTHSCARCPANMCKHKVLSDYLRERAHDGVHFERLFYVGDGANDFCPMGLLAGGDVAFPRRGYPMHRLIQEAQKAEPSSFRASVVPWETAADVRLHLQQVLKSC
VIM-2 inh – blocks Pseudomonas aeruginosa VIM-2 metallo-beta-lactamase. purified VIM-2, nitrocefin hydrolysis, epi-absorbance fluorescence. inhibition, % at 5.6 µM. AID 1527. actives 0.89% (n = 290,000);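 active means inhibition above the mean of all tested compounds plus 3 SD, cutoff set per screening run, cut at about 7.5% in these data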;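 further: red hydrolysis product quenches plate fluorescence so inhibitors raise well fluorescence; 0% = enzyme with DMSO and 100% = DMSO without enzyme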
PvdQ inh – P. aeruginosa PvdQ acylase inhibition; purified PvdQ acylase, fluorescence plate reader; inhibition, % at 10 µM; actives 0.063% (n = 340,000); in the data active means inhibition above about 30%, passing the limit was not always enough;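 further: 0% = vehicle neutral wells and 100% = reference inhibitor wells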
IMP-1 inh-1 – blocks Pseudomonas aeruginosa IMP-1 metallo-beta-lactamase; purified IMP-1, nitrocefin hydrolysis, epi-absorbance fluorescence; inhibition, % at 5.6 µM; actives 0.45% (n = 290,000);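 active means inhibition above the mean plus 3 SD of all compounds in the same screening run, cut at about 4.5% in these data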;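 further: 0% = IMP-1 with DMSO and 100% = DMSO wells lacking enzyme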
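assay system = purified recombinant IMP-1 metallo-beta-lactamase enzyme | schedule = 15 min preincubation plus 25 min reaction at 25 °C | signal = Epi-absorbance fluorescence, 480 nm excitation, 530 nm emission | read-out basis = percent inhibition from optical density relative to buffer-blank wells | controls = IMP-1 with DMSO as 0%, enzyme-free DMSO as 100%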
Yeast superoxide – lowers age-related superoxide in aged yeast cells | S. cerevisiae aged cells, superoxide DHE fluorescence; active compounds read low | superoxide response (% of plate mean), % at 10 µM | actives 0.18% (n = 330,000) | AID 2690;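 active means superoxide response under a set limit, about three screen SD below normal, cut at about 65% in these data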;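 further: yeast aged for seven days with compound at 30 °C before DHE staining; 100% = average MFI of all compound-treated wells on the plate with controls excluded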
IMP-1 inh-2 – IMP-1 inhibition, counter-screen for VIM-2 inhibitors | 1,300 tested, under 10 active | inhibition, % at 5.6 µM | shares compounds with VIM-2 inh | purified IMP-1, nitrocefin hydrolysis, epi-absorbance fluorescence | AID 1856; call rule not given here;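 further: 0% = enzyme with vehicle and 100% = vehicle without enzyme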
VIM-2 FRET inh – inhibits VIM-2 in FRET assay to exclude epi-absorbance artifacts; shares compounds with VIM-2 inh; purified VIM-2, CCF2 FRET substrate hydrolysis; inhibition, % at 5.6 µM; actives 23% (n = 1,300); AID 1857;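 active means inhibition above the mean of all tested compounds plus 3 SD, cut at about 19% in these data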;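 further: 0% = VIM-2 plus DMSO and 100% = no enzyme wells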
TEM-1 inh – TEM-1 inhibition, counter-screen for VIM-2 inhibitors | shares compounds with VIM-2 inh | Purified TEM-1, nitrocefin hydrolysis, epi-absorbance fluorescence | inhibition, % at 5.6 µM | actives 3% (n = 1,300) | AID 1866;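 active means inhibition above that campaign's mean inhibition plus 3 SD, cut at about 0.46% in these data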;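 further: 0% = TEM-1 with DMSO and 100% = TEM-1 with 100 µM potassium clavulanate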
Target sequence (P62593 whole entry, looked up): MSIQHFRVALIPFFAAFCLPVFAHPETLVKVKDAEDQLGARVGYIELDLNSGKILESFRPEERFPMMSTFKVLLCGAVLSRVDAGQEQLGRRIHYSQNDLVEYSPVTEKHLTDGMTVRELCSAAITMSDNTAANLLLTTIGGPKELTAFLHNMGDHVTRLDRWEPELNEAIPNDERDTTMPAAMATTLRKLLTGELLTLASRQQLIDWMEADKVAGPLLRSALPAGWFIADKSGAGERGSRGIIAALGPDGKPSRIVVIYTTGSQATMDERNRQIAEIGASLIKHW
VIM-2 inh conf – confirmation of P. aeruginosa VIM-2 metallo-beta-lactamase inhibitors; purified VIM-2, nitrocefin hydrolysis, epi-absorbance; actives 96% (n = 1,300); shares compounds with VIM-2 inh; inhibition, % at 5.6 µM;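 active means inhibition of the VIM-2 beta-lactamase enzyme above about 11% from the earlier first-round screen, limit read from the data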;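 further: 0% = VIM-2 with DMSO and 100% = buffer wells without enzyme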
Active calls of the source: *; / = not tested or not shown. The list is not random: actives were taken first. Their share in the collection is about 2.2%.

SMILES	PHOSPHO1 inh	VIM-2 inh	PvdQ inh	IMP-1 inh-1	Yeast superoxide	IMP-1 inh-2	VIM-2 FRET inh	TEM-1 inh	VIM-2 inh conf
O=c1c2ccccc2nc2c3ccccc3c(NCCN3CCOCC3)nn12	11.7	17.9*	/	-0.6	113.1	-3.6	0.8	-6.4	28.1*
O=C1CCN(S(=O)(=O)c2ccc(Cl)cc2)N1	25.7	5.4	-8.0	-1.9	98.9	/	/	/	/
Cc1nc(NCc2cccnc2)c2c3c(sc2n1)CCCC3	9.5	15.3*	-11.3	-1.8	103.4	-3.5	-9.4	-5.0	31.0*
COc1ccc(Nc2ccccc2C(=O)O)cc1	6.7	-2.1	3.8	-5.4	107.7	/	/	/	/
Cc1ccc(C)c(Nc2nc(-c3ccncc3)nc3ccccc23)c1	/	-2.1	-12.6	-3.7	107.0	/	/	/	/
CCOCCCNC(=S)NCCCNc1nc2c(C)cc(C)cc2cc1C#N	32.4	-1.6	-5.2	-3.2	/	/	/	/	/
Cc1cc(C(=O)C(C)OC(=O)c2ccc(NC(=O)CC#N)cc2)c(C)n1-c1ccccc1 (configuration not stated)	/	/	-8.0	/	81.8	/	/	/	/
CCOc1ccc(C(=O)N/N=C/c2cccc3cccnc23)cc1	21.5	-2.6	-1.0	1.7	92.7	/	/	/	/
CCOC(=O)C1=C(C(=O)OCC)N(Cc2ccccc2)CCC1=O	/	/	-1.3	/	/	/	/	/	/
CSc1nnc2c3cc(C)ccc3n(Cc3ccccc3)c2n1	20.8	-1.5	-5.1	-2.1	95.8	/	/	/	/
CCOC(=O)N=S(N)(=O)c1ccc(Cl)cc1 (configuration not stated)	15.4	15.5*	4.0	0.3	102.5	1.4	32.5*	-4.5	26.4*
C[C@H]1C=C(C(=O)O)O[C@@H](OCc2ccc(CO)cc2)C1	/	/	-13.0	/	94.8	/	/	/	/
CN(C)CCCNc1c2c(nc3cc(-c4cccc(F)c4)nn13)CCC2	35.3	13.5*	-10.7	1.3	113.6	-0.2	-5.5	-5.0	26.5*
COc1ccccc1Nc1c2ccccc2nc2ccccc12	28.3	24.1*	-4.6	-0.4	89.4	-2.3	-2.6	-4.3	35.7*
CN(CCO)c1ccc(-c2nn(C)c(=O)c3ccccc23)cc1[N+](=O)[O-]	-5.9	17.5*	1.3	-4.2	88.6	-4.4	-1.1	-8.0	41.3*
COc1cccc(-c2nnc3sc(-c4ccccn4)nn23)c1	6.6	14.9*	7.9	-2.6	118.8	-3.9	-1.9	-7.4	23.3*
CC(=O)Nc1cc2c(cc1[N+](=O)[O-])-c1ccc(F)cc1C2	/	/	-14.1	/	/	/	/	/	/
COC(=O)c1ccccc1NC(=O)CSc1ncccn1	36.4	-3.7	-12.4	-3.6	101.0	/	/	/	/
CCN1CCN(Cc2c(O)ccc3c2O/C(=C\c2ccccc2)C3=O)CC1	-113.5	30.0*	-19.1	-0.7	123.7	-0.6	3.0	-6.7	43.9*
C=CCn1c2ccccc2c2nnc(SCCN3CCCCC3)nc21	-18.6	18.5*	-11.0	-1.7	95.8	-3.5	4.1	-7.6	22.4*
CN(C)CCNc1ccc(-c2nn(C)c(=O)c3ccccc23)cc1[N+](=O)[O-]	45.4	79.5*	8.1	-4.1	105.9	-1.8	0.0	-5.5	82.8*
O=C(Nc1scc(-c2ccccc2)c1C(=O)O)c1ccc(F)cc1	39.1	-1.6	-15.4	-0.5	123.1	/	/	/	/
Cn1c(=Nc2ccccc2)sc2ccccc21	-4.4	-1.5	7.1	-1.3	103.9	/	/	/	/
C=CCn1c(=O)n2ncnc2c2c3c(sc21)CCCC3	-5.3	14.6*	-19.6	-1.3	108.1	-2.8	4.6	-5.8	38.8*
O=C(CSc1nc(O)cc(=O)n1-c1ccc(Cl)c(Cl)c1)Nc1ccc(Cl)cc1Cl	23.3	-0.3	-12.4	-2.6	92.4	/	/	/	/
SMILES	PHOSPHO1 inh	VIM-2 inh	PvdQ inh	IMP-1 inh-1	Yeast superoxide	IMP-1 inh-2	VIM-2 FRET inh	TEM-1 inh	VIM-2 inh conf
CCOc1ccc(C(=O)Nc2ccc(N3CCN(C)CC3)cc2)cc1Br	20.3	24.4*	-1.8	-3.5	105.0	-2.8	-2.8	-7.4	43.0*
CC(C)CN(C(=O)COc1ccc(-c2nnco2)cc1)C1CCS(=O)(=O)C1 (configuration not stated)	-4.0	0.0	-7.7	-2.5	91.4	/	/	/	/
O=C(c1ccc(Br)o1)N1CCN(c2ccc3nnc(-c4ccccc4)n3n2)CC1	18.2	16.1*	-3.0	-2.1	91.1	-2.7	-2.0	-1.6	24.2*
COCCn1c(SCc2cccc(F)c2)nc2cc(C(=O)OC)ccc2c1=O	6.2	-0.3	-3.4	-1.1	102.6	/	/	/	/
Cc1cc(NCCCN(C)C)n2c(nc3ccccc32)c1C#N	28.4	56.6*	-33.7	-4.0	82.3	-5.6	-5.3	-10.9	64.7*
Cc1cc(C)n2nc(C)c(-c3ccccc3)c2n1	/	/	15.7	/	103.8	/	/	/	/
COc1cc(SC)ccc1C(=O)N1CCN(S(=O)(=O)/C=C/c2ccccc2)CC1	/	/	8.9	/	106.2	/	/	/	/
CC(=O)Nc1ccc(Nc2cc(C)nc3ccccc23)cc1	/	/	6.2	/	104.4	/	/	/	/
CCOC(=O)c1sc(CS(=O)(=O)c2ccc(Cl)cc2)nc1C	17.1	-0.3	-3.7	-0.8	95.4	/	/	/	/
Cc1nc(-c2ccccn2)nc(SCC(=O)c2ccc(F)cc2)c1Cl	32.2	50.0*	6.3	-5.7	93.3	-4.6	-24.3	-5.9	67.4*
O=C(O)c1cccc(NC(=S)N/N=C/c2cccc(O)c2)c1	-24.6	32.2*	-0.6	-3.4	102.9	-4.9	27.9*	-8.9	16.5*
COc1cc(CCNc2ccc3nnc(-c4ccccc4)n3n2)cc(OC)c1OC	-8.6	18.6*	3.4	-2.5	86.5	-1.9	0.5	-0.7	21.9*
CCOc1ccc2nc(C)cc(Nc3ccc4c(c3)OCCO4)c2c1	30.5	18.1*	9.2	-2.6	102.6	-3.1	-1.2	-4.6	31.2*
O=C(O)c1cccc(NC(=S)N/N=C/c2ccccc2OCc2ccc(Br)cc2)c1	8.8	72.8*	-8.6	0.3	120.5	-2.7	66.8*	-10.4	35.2*
CCCc1cc(=O)oc2cc(C)cc(OCC(=O)NCCCn3ccnc3)c12	26.3	24.5*	-7.1	-3.8	111.2	-2.5	-9.1	-5.1	38.5*
CC(C)C(=O)Nc1cc2c3c(c1)CCN3C(=O)CC2	29.3	-1.5	-15.8	-0.6	86.5	/	/	/	/
O=C(CCNC(=O)c1ccc([N+](=O)[O-])cc1)Oc1ccc(F)c(F)c1	/	/	-2.7	/	112.4	/	/	/	/
